Experimental data reported in ChEMBL document CHEMBL4513216, “Probing the Open Global Health Chemical Diversity Library for Multistage-Active Starting Points for Next-Generation Antimalarials” (ACS Infect Dis, 2020).

Assay: Toxicity liver stage against HepG2, at 10uM
Format: cell-based
Design: test concentration 10 uM, cell line HepG2-A16-CD81EGFP
Conditions: human, HepG2-A16-CD81EGFP cells; read-out: INHIBITION
Outline: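 Uninfected HepG2-A16-CD81EGFP cells, 3 × 10^3 per well, 1536-well, plated on prespotted compound at 10 μM final, parasite-free screening media added to match infected plates; puromycin 10 μM positive, DMSO 0.5% negative; run in parallel with 48 h PbLuc assay at 37 °C, 5% CO2; viability by CellTiter-Glo luminescence, normalized to controls.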

CN1CCN(c2ccc(NS(=O)(=O)c3ccc(Cl)s3)cc2C(=O)O)CC1
cytotoxicity at 10 µM: -1.08%

Cc1ccnc(NC(=O)C2(n3cnnn3)CCCCC2)c1
cytotoxicity at 10 µM: -0.0864%

CS(=O)(=O)N1CCN(C(=O)c2cc(-c3ccc(Br)s3)n[nH]2)CC1
cytotoxicity at 10 µM: -7.62%

Cc1cc(C)n(CCN2CCN(C(=O)c3ccc(Br)o3)CC2)n1
cytotoxicity at 10 µM: -8.46%

O=C(C1CCC1)N1CCC2(CC1)CNCCO2
cytotoxicity at 10 µM: -4.29%

CN(C)C(=O)N1CCc2ccc(=O)[nH]c2CC1
cytotoxicity at 10 µM: 5.39%

CC(C)NC(=O)[C@H]1C[C@H]2NCCO[C@@H]2C1
cytotoxicity at 10 µM: -134%

CN(C)CC(=O)N1CCC2(CC1)COCCN(c1ncccn1)C2
cytotoxicity at 10 µM: 5.38%

O=C(CC1CC1)N1Cc2nccn2CC(Cn2ncccc2=O)C1 (stereo not given)
cytotoxicity at 10 µM: 7.04%

Cn1cc(CN2CCC3(CC2)CN(C(=O)c2cnccn2)CCO3)cn1
cytotoxicity at 10 µM: -5.49%

CCOCc1ncn2c1CN(S(=O)(=O)c1cccs1)CCC2
cytotoxicity at 10 µM: 9.52%

COCCO[C@@H]1CCN(C(=O)c2occc2C)[C@H]1Cc1cnn(C)c1
cytotoxicity at 10 µM: 5.1%

Oc1nc(N2CCCC2)nc2nccc(-c3ccccn3)c12
cytotoxicity at 10 µM: 1.36%

Cn1cc(I)c(C(=O)NC2CCCC2)n1
cytotoxicity at 10 µM: 5.53%

O=C(NCC1CC1)c1nc(COc2ccc3c(c2)OCO3)no1
cytotoxicity at 10 µM: 8.89%

COc1ncnc2c1CCN(c1cc(C(F)(F)F)ncn1)CC2
cytotoxicity at 10 µM: -1.42%

O=C(C1=CCCC1)N1CCO[C@H]2[C@@H](OCC3CC3)CC[C@@H]21
cytotoxicity at 10 µM: -5.66%

COCCN1CCN(C(=O)c2ccncc2F)Cc2cccnc21
cytotoxicity at 10 µM: 10%

COC(=O)Cn1c(=O)cc(C(F)F)c2c(C)nn(CC(F)F)c21
cytotoxicity at 10 µM: 6.2%

CC(=O)Nc1ncc(S(=O)(=O)Nc2cccc(F)c2)s1
cytotoxicity at 10 µM: 2.93%

Cc1nn(C)c2c(N3CCN(C(=O)NC4CCCCC4)CC3)ncnc12
cytotoxicity at 10 µM: 9.09%

O=C(O)c1ccccc1-c1ccc(CN2CCC(CO)C2)cc1 (stereo not given)
cytotoxicity at 10 µM: -14.6%

Cn1c(C(=O)NC(Cc2ccsc2)c2cccnc2)cc(=O)n(C)c1=O (stereo not given)
cytotoxicity at 10 µM: 2.61%

c1cc(C2CCCN2CC2CCCCC2)n[nH]1 (stereo not given)
cytotoxicity at 10 µM: -1.83%

CNc1nc(C2CCCN(C(=O)C(C)(C)OC)C2)nc2c1CN(C)CC2 (stereo not given)
cytotoxicity at 10 µM: -8.24%

O=S(=O)(c1cn[nH]c1)N1CCCC1c1cc[nH]n1 (stereo not given)
cytotoxicity at 10 µM: -23%

Fc1ccc(-c2nccnc2C2CCCNC2)cc1 (stereo not given)
cytotoxicity at 10 µM: -23.8%

CC(NC(=O)NC1CCN(Cc2ccccc2)CC1)c1nncn1C (stereo not given)
cytotoxicity at 10 µM: -12.5%

CCCN(CC(=O)OC)C(=O)c1sc(C)nc1C
cytotoxicity at 10 µM: -2.42%

CC(C)(C)c1ncc(C(=O)NCc2cccc(C(=O)N3CCCC3)c2)s1
cytotoxicity at 10 µM: -4.57%

COc1ccc(Cl)cc1CS(=O)(=O)CC(=O)NC(C)CCC(C)C (stereo not given)
cytotoxicity at 10 µM: 11%

COc1ccc(Cl)cc1CS(=O)(=O)Cc1cc(C)on1
cytotoxicity at 10 µM: 6.06%

CN(Cc1ccc(Cl)s1)C(=O)NCCN1CCCCCC1=O
cytotoxicity at 10 µM: -0.509%

O=C(OCc1ccccc1)C1CCCN1Cc1nc(C2CC2)no1 (stereo not given)
cytotoxicity at 10 µM: -5.43%

Cc1nc(CN[C@H]2CCCN(C(=O)OC(C)(C)C)C2)cs1
cytotoxicity at 10 µM: 0.577%

CCN(CC)CCn1cc(NC2CCN(C(C)(C)C)CC2)cn1
cytotoxicity at 10 µM: -6.53%

Fc1ccc(CNCCn2cccn2)c(F)c1
cytotoxicity at 10 µM: 8.59%

Cc1nn(C)c(C)c1CCC(=O)N(C)Cc1ccc(C#N)cc1
cytotoxicity at 10 µM: -2.45%

CN(C)S(=O)(=O)c1ccc2c(c1)N(Cc1ccccn1)CCC2
cytotoxicity at 10 µM: 0.645%

Cc1cc(C(=O)NC2CCN(C(=O)Nc3cccnc3)CC2)c(C)o1
cytotoxicity at 10 µM: 6.62%

CN(c1ncnc2c1cnn2C)C1CCCN(c2cccnn2)C1 (stereo not given)
cytotoxicity at 10 µM: 3.93%

CCc1nc(C2CCCN2C(=O)c2ccc(=O)n(CC)n2)no1 (stereo not given)
cytotoxicity at 10 µM: 2.72%

COc1ccc(S(=O)(=O)N2CCn3nc(C)nc3C2)cc1C
cytotoxicity at 10 µM: 9.68%

O=C(NCCCn1cncn1)c1ccc(-c2ccccc2)[nH]c1=O
cytotoxicity at 10 µM: -4.86%

CSC1(CNC(=O)NC(C)Cc2cccc(F)c2)CCOCC1 (stereo not given)
cytotoxicity at 10 µM: -15.6%

CCN(CCNC(=O)C1CCCN(C(C)=O)C1)c1ccccc1C (stereo not given)
cytotoxicity at 10 µM: 4.87%

CN(C)C(=O)CN(C)C(=O)c1csc(Br)c1
cytotoxicity at 10 µM: 12.3%

COc1cccc(COCC(O)CN(C)c2ccc(C)cc2C)c1 (stereo not given)
cytotoxicity at 10 µM: 9.66%

COc1cccc(S(=O)(=O)Cc2noc(CC(C)C)n2)c1
cytotoxicity at 10 µM: 12%

Cc1cc(C)c(CNC(=O)N(C)Cc2nnc3n2CCC3)c(=O)[nH]1
cytotoxicity at 10 µM: -10.5%

Cc1csc(CNC(=O)N(C)Cc2nnc3n2CCC3)n1
cytotoxicity at 10 µM: -4.75%

Cc1noc(C)c1CNS(=O)(=O)N(C)Cc1ccccc1Br
cytotoxicity at 10 µM: 17.8%

COc1ccc(C2(CNC(C)c3nnc(C)o3)CCCCC2)cc1 (stereo not given)
cytotoxicity at 10 µM: 4.21%

NC(=O)CSCC(=O)N1CCc2cc(Cl)cc(Cl)c2C1
cytotoxicity at 10 µM: 27.9%

O=C(C1CC1)N1CCCC1C1CCN(Cc2ccccc2)CC1 (stereo not given)
cytotoxicity at 10 µM: -9.37%
